Most compounds without a hit are left out; they make up all but 5.9% or so of the library.
H69AR growth 86K: blocks growth of human H69AR lung tumor cells; 6% of 85,000 active; viability, % at 10 µM; H69AR lung tumor viability, ATP luminescence, 72 h; active compounds read low; AID 598;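 active = viability at or below 40%; inactive = viability above 40%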;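 note: multidrug resistant small cell line overexpressing MRP-1 efflux transporter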
Jurkat tox 60K: cytotoxicity toward Jurkat cells; Jurkat E6.1 viability, ATP luminescence, 48 h; inhibition, % at 4 µM; 1.2% of 56,000 active; AID 463;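 active = inhibition above the mean inhibition of all tested compounds plus 3 SD, cut at about 28% in these data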
MT1-MMP txn act: MT1-MMP promoter transcription activation; HT1080 MT1-MMP promoter luciferase reporter, luminescence, overnight; active compounds read high; 0.16% of 86,000 active; AID 750; activation factor at 10 µM;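 active = activation factor of at least 2 for MT1-MMP transcription at 10 µM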
HUVEC inhibit: inhibitors of human endothelial cell proliferation; HUVEC proliferation, CellTiter-Glo luminescence, 72 h; active compounds read low; viability, % at 10 µM (by protocol); 1.1% of 86,000 active; AID 648;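 active = viability at or below 30%; inactive = viability above 30%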
Fibroblast inh: blocks proliferation of human lung fibroblasts; LL 47 human lung fibroblast viability, ATP luminescence; active compounds read low; viability, % at 10 µM; 1.1% of 85,000 active;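 active = viability at or below 50% in the single dose screen; inactive = viability above 50%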;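 note: compound exposure lasted 72 h before the ATP readout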
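Test system: LL 47 human lung fibroblasts / Quantity: 1,150 cells in each well / Medium: IMEM growth medium with 15% fetal bovine serum / Incubation: 72 h compound exposure at 37 °C after overnight plating / Detection: CellTiter-Glo luminescence measuring cellular ATP / Read-out: % viability versus median cells-only luminescence / Benchmarks: cell-only wells, no compound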
PTK2B oligo ant: Pyk2 (human) oligomerization antagonism | Q14289 | Q293 cells, Pyk2 FERM NanoBiT luminescence; active compounds read low | z-score (the deposit names both 25 µM and 10 µM) | 0.83% of 99,000 active | AID 1347419;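 active = Z-score of -3 or lower, scaled per plate to the spread of control and sample wells; inactive = z-score above -3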;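 note: negative z-score means lost luminescence so less FERM oligomerization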
Target sequence (Q14289 whole entry, looked up): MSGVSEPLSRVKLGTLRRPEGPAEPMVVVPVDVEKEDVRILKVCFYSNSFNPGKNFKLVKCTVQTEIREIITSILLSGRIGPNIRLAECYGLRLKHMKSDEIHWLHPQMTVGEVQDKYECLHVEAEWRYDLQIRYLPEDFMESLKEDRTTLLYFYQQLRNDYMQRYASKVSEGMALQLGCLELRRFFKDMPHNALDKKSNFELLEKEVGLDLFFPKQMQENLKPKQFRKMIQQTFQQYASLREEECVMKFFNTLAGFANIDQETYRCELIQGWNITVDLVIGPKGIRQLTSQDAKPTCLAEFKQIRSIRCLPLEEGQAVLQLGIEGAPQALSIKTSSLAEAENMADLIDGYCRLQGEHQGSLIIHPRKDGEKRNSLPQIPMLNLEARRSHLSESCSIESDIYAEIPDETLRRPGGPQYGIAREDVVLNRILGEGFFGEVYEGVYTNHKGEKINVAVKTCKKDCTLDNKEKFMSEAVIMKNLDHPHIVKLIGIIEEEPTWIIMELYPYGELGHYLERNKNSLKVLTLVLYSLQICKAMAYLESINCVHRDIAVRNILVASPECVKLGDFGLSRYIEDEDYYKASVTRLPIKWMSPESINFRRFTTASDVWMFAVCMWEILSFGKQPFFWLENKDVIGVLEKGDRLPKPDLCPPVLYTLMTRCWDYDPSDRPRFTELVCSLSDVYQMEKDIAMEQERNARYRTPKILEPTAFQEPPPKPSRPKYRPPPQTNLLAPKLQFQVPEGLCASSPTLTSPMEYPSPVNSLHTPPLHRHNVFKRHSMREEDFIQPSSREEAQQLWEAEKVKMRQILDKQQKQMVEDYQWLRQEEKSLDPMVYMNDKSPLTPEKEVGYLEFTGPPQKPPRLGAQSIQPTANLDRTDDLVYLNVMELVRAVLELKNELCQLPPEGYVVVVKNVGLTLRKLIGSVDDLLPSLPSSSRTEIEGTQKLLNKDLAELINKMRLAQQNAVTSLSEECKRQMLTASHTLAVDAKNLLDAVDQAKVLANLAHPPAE
Hits are given with their value; i = inactive; nt = no result given.

SMILES	H69AR growth 86K	Jurkat tox 60K	MT1-MMP txn act	HUVEC inhibit	Fibroblast inh	PTK2B oligo ant
O=S(=O)(Nc1nc2ccccc2nc1NCc1ccco1)c1ccc(Cl)cc1	i	i	i	i	i	i
C=CCn1c(SCc2nc3c(c(=O)[nH]c(=O)n3CCCC)n2CCC)nnc1-c1ccccc1	i	i	i	i	i	i
CCOC(=O)Nc1ccc2c(c1)N(C(=O)CCN1CCOCC1)c1ccccc1S2=O (centres undefined)	1.9	i	i	i	i	i
COC(=O)CSc1nc(-c2cccs2)ccc1C#N	36.6	nt	i	i	i	i
O=C(c1cc(Cl)c(=O)n(Cc2ccc(Cl)cc2)c1)N1CCOCC1	nt	nt	nt	nt	nt	i
C=CCN1C(=O)C(CC(=O)Nc2ccccc2)SC1=Nc1c(C)n(C)n(-c2ccccc2)c1=O (centres undefined)	i	nt	i	i	i	i
CCCCC(=O)Nc1cccc(-c2nnc(-c3ccccc3)o2)c1	i	i	i	i	i	i
C=CCn1c(N)c(C(=O)OC(C)CC)c2nc3ccccc3nc21 (centres undefined)	i	i	i	i	i	i
N#CC1=C(SCC(=O)c2ccc(Br)cc2)NC2=C(C(=O)CCC2)C1c1ccco1 (centres undefined)	17	nt	i	i	i	i
COc1ccc(-c2cc(C(F)(F)F)n3nc(C(=O)NCc4ccco4)c(Cl)c3n2)cc1	37	nt	i	i	i	i
CCCC(c1nnnn1CCc1ccccc1)N1CCC(C(N)=O)CC1 (centres undefined)	i	nt	i	i	i	i
Cc1ccc(S(=O)(=O)Nc2nc3ccccc3nc2NCc2ccco2)cc1	36	i	i	i	i	i
COC(=O)C12CC3CC(C1)CC(n1cnc(Cl)n1)(C3)C2	i	nt	2.3	i	i	i
CCN1CCN(S(=O)(=O)c2ccc(OC)c(Br)c2)CC1	i	i	i	i	i	i
CCN1CCN(C(C(=O)NC2CCCCC2)c2ccc(Cl)cc2)CC1 (centres undefined)	i	nt	i	i	i	i
CC1(C)CC(=O)C2=C(C1)OC1=C(C(=O)CC(C)(C)C1)C2c1ccc(O)cc1O	2.2	96	i	25	17	i
Cc1ccc(O)c(C(=O)CC(=O)c2cccc(F)c2)c1	13.1	i	i	14.7	i	i
CCc1nc(SCC(=O)Nc2cc(C)on2)c2c(C)c(C)sc2n1	i	i	i	i	i	i
Cc1cccc(C)c1NC(=O)C(C)c1ccc(-c2ccccc2)c(F)c1 (centres undefined)	nt	nt	nt	nt	nt	i
Cc1ccccc1-n1nc2c(c1NC(=O)c1cc3ccccc3oc1=O)CS(=O)(=O)C2	4.2	nt	i	i	i	nt
O=C(Nc1ccc(Cl)cc1C(=O)N1CCOCC1)c1ccco1	i	i	i	i	i	i
Cc1ccc(S(=O)(=O)/N=C(\CN2CCOCC2)N2CCCC2)cc1	i	i	i	i	i	i
O=C1CCCC2=C1C(c1ccco1)Nc1ccc(C(=O)c3ccccc3)cc1N2 (centres undefined)	13	i	i	i	i	i
Cc1ccc(-c2onc3ccc(C4(C)OCCO4)cc23)cc1	i	nt	i	i	i	i
COc1cc(C2c3c(oc4ccc(C)cc4c3=O)C(=O)N2c2cc(C)ccn2)cc(OC)c1OC (centres undefined)	32	i	i	i	i	nt
SMILES	H69AR growth 86K	Jurkat tox 60K	MT1-MMP txn act	HUVEC inhibit	Fibroblast inh	PTK2B oligo ant
CCN1CCN(Cc2nc3c(c(=O)n(C)c(=O)n3C)n2Cc2ccc(Cl)cc2Cl)CC1	i	i	i	i	i	nt
O=c1c2c3nc4ccccc4nc3n(/N=C/c3cccs3)c2ncn1-c1ccccc1	30	i	i	i	i	nt
Cc1ccc(C(=O)n2nnc3ccccc32)cc1	i	nt	i	i	i	nt
Clc1cccc(CSc2nnc(-c3c[nH]c4ccccc34)o2)c1	nt	nt	nt	nt	nt	i
CCOC(=O)c1[nH]nc(-c2cc(CC)c(O)cc2O)c1-c1cscn1	i	nt	i	i	i	i
CCCOP(=O)(OCCC)c1c([N+](=O)[O-])cc(C(F)(F)F)cc1[N+](=O)[O-]	39	nt	i	12	19	i
O=C(C1CCC(CNS(=O)(=O)c2cccc3nsnc23)CC1)N1CC=C(c2ccccc2)CC1 (centres undefined)	39.3	nt	nt	i	i	nt
CCc1ccccc1NC(=O)CSc1nnc(Cn2nnc3ccccc32)n1C	i	nt	i	i	i	i
COCCn1c(SCC(=O)Nc2ccc(NC(=O)c3ccco3)c(OC)c2)nc2ccccc2c1=O	31.4	nt	i	i	i	i
CSc1nnc(-c2sc3cc(Cl)ccc3c2Cl)n1C	26.7	i	i	i	i	i
CCOc1ccc(-c2n[nH]c(C)c2Oc2ccccc2OC)c(O)c1	i	i	i	i	i	i
